Assay results as given in ChEMBL document CHEMBL1142037, “Cyclization-activated prodrugs. Synthesis, reactivity and toxicity of dipeptide esters of paracetamol” (Bioorg Med Chem Lett, 2005).

Key:
[1] = Half life required for the release of paracetamol; format: ADME
[2] = Relative rate constant for release of paracetamol was determined; format: ADME
[3] = Rate constant for release of paracetamol was determined; format: ADME
Mus musculus = species: Mus musculus; experiment: Effect on glutathione levels in mice; format: functional
Outline: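 Male BALB/c mice (17–21 g, 5 weeks old), four per group, given a single ip dose of 3.3 mmol/kg in 30% propyleneglycol. Controls received vehicle ip. Livers were taken 2 h after dosing and kept on ice. Reduced glutathione in liver homogenate was measured at once with DTNB and reported as µmol/g tissue.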

| Compound | T1/2 [1] | Krelative [2] | K obs [3] | Glutathione levels (Mus musculus) |
| --- | --- | --- | --- | --- |
| CC(=O)Nc1ccc(OC(=O)CNC(=O)[C@@H]2CCCN2)cc1.O=C(O)C(F)(F)F | 2 min | 0.41 | 0.0059 s⁻¹ |  |
| CC(=O)Nc1ccc(OC(=O)CNC(=O)[C@@H](N)C(C)C)cc1.O=C(O)C(F)(F)F | 16 min | 0.05 | 0.00071 s⁻¹ | 3.87 umol/g tissue |
| CC(=O)Nc1ccc(OC(=O)CNC(=O)[C@@H](N)Cc2ccccc2)cc1.O=C(O)C(F)(F)F | 14 min | 0.06 | 0.000821 s⁻¹ | 2.68 umol/g tissue |
| CC(=O)Nc1ccc(OC(=O)[C@@H]2CCCN2C(=O)CN)cc1.O=C(O)C(F)(F)F |  |  | Too fast to be monitored |  |
| CNCC(=O)NCC(=O)Oc1ccc(NC(C)=O)cc1.O=C(O)C(F)(F)F |  |  | Too fast to be monitored |  |
| CC(=O)Nc1ccc(OC(=O)[C@H](Cc2ccccc2)NC(=O)CN)cc1.O=C(O)C(F)(F)F | 2 min | 0.4 | 0.00564 s⁻¹ | 3.74 umol/g tissue |

The next lines start with results.

| T1/2 [1] | Krelative [2] | K obs [3] | Compound | Glutathione levels (Mus musculus) |
| --- | --- | --- | --- | --- |
|  |  | Too fast to be monitored | CC(=O)Nc1ccc(OC(=O)CN(C)C(=O)CN)cc1.O=C(O)C(F)(F)F |  |
| 20 min | 0.04 | 0.00057 s⁻¹ | CC(=O)Nc1ccc(OC(=O)[C@@H](NC(=O)CN)C(C)C)cc1.O=C(O)C(F)(F)F |  |
| 0.9 min | 0.94 | 0.0134 s⁻¹ | CC(=O)Nc1ccc(OC(=O)[C@H](C)NC(=O)CN)cc1.O=C(O)C(F)(F)F |  |
| 0.8 min | 1 | 0.0143 s⁻¹ | CC(=O)Nc1ccc(OC(=O)CNC(=O)CN)cc1.O=C(O)C(F)(F)F |  |
| 3 min | 0.24 | 0.0034 s⁻¹ | CC(=O)Nc1ccc(OC(=O)CNC(=O)[C@H](C)N)cc1.O=C(O)C(F)(F)F |  |
